Here are results for 2 molecules from ChEMBL document CHEMBL5376024, “Small molecule WDR5 inhibitors down-regulate lncRNA expression” (RSC Med Chem, 2024).

Calls of active or inactive are those of the source. The calls are words filed in the database; no cut-off is given here.

Common to all, as to format: cell-based
The test system of test [1] is U2OS. Kind of test: Inhibition of HOXC13-AS-WDR5 complex formation in human U2OS cells at 10 uM by in vitro RNA immunoprecipitation assay. The procedure, abridged:
(§1)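 RIP assay on purified FLAG-WDR5 loaded at 0.2 mg/mL onto anti-FLAG magnetic beads (Buffer C with 0.1% IGEPAL, 0.1% BSA, 10 µg/mL yeast tRNA; 4 °C, 3 h). The beads were then given 1 µg of U-2 OS total RNA (TRIzol) with or without inhibitor, in 0.1% DMSO in RIP buffer (Tris pH 7.5, KCl, EDTA, RNasin), for 1 h at rt. RNA was read by RT-qPCR as percentage enrichment against a 50% input.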

Test [2] has as its system U2OS. As to the kind of experiment: Inhibition of HOTTIP-WDR5 complex formation in human U2OS cells at 10 uM by in vitro RNA immunoprecipitation assay. Summed up:
as §1

The test system of test [3] is MDA-MB-231. Kind of test: Inhibition of IncRNA-WDR5 complex in human MDA-MB-231 cells assessed as downregulation of HOTTIP expression measured at 10 uM after 1 day by RT-qPCR analysis. Summed up: (§2)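 MDA-MB-231 cells (DMEM, 10% FBS, 37 °C, 5% CO2) were seeded in 12-well plates at 1×10^5 cells/well for 1-day runs or 5×10^4 cells/well for 3-day runs. After one day the medium was replaced with medium holding compound (1, 5 or 10 µM) or 0.1% DMSO blank. Total RNA was extracted with TRIzol and analysed by RT-qPCR. Fold change was calculated by 2^-ΔΔCt against GAPDH and the blank. Values are means of individual bioreplicates ± SD.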
A general note: Quantitative PCR measures a nucleic acid by following its amplification.

For test [4], the system named is MDA-MB-231. As to the kind of experiment: Inhibition of IncRNA-WDR5 complex in human MDA-MB-231 cells assessed as downregulation of FOXD3-AS1 expression measured at 10 uM after 1 to 3 days by RT-qPCR analysis. The note with it: time 1-3 day. The procedure, abridged: as §2
The subject of test [5] is MDA-MB-231. Kind of test: Inhibition of IncRNA-WDR5 complex in human MDA-MB-231 cells assessed as downregulation of HOTTIP expression measured at 10 uM after 3 days by RT-qPCR analysis. The note with it: time 3.0 day. Summed up: as §2

Take `CN1CCN(c2ccc(-c3cccc(CN4CCOCC4)c3)cc2NC(=O)c2c[nH]c(=O)cc2C(F)(F)F)CC1`: the inhibition result with U2OS [1] and in the test with U2OS [2] was “inactive” each time. In addition, in the test with MDA-MB-231 [3], the inhibition entry was “Active”.
With `CNC(=O)c1cc(C2(C#N)CCC2)cc(NS(=O)(=O)c2cc(Br)cc(Cl)c2O)c1O`, the inhibition result in the test with MDA-MB-231 [4] and in the test with MDA-MB-231 [3] was “inactive” in each case. Also, the inhibition result with U2OS [1], with MDA-MB-231 [5] and with U2OS [2] was “Active” throughout.
